The source made the active and inactive calls. The rule behind the calls is not given here.
How the values were obtained:
[1] = Antiproliferative activity against human MCF7/ADR cells after 72 hrs by sulforhodamine B assay; assay type: functional, cell-based; conditions: NCI/ADR-RES
Outline: (§1)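 Cells seeded and exposed in triplicate to graded compound concentrations for 72 h. Suspension cells read by MTT conversion to coloured product; adherent cells read by sulforhodamine B. IC50 (50% growth inhibition versus untreated control) derived by the Logit method.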

HL-60 = assay: Antiproliferative activity against human HL60 cells after 72 hrs by sulforhodamine B assay; assay type: functional, cell-based; conditions: HL-60, 72 h, in the assay text read “MTT assay” for “sulforhodamine B assay”; outline: as §1
HeLa = assay: Antiproliferative activity against human HeLa cells after 72 hrs by sulforhodamine B assay; assay type: functional, cell-based; outline: as §1
HT-29 [2] = assay: Inhibition of DNA synthesis in human HT-29 cells measured up to 8 hrs by BrdU incorporation assay; assay type: functional, cell-based
Outline: (§2)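 HT-29 cells; DNA synthesis measured by BrdU incorporation with flow detection.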

LoVo = assay: Antiproliferative activity against human LoVo cells after 72 hrs by sulforhodamine B assay; assay type: functional, cell-based; outline: as §1
MKN-45 = assay: Antiproliferative activity against human MKN45 cells after 72 hrs by sulforhodamine B assay; assay type: functional, cell-based; conditions: MKN-45, 72 h; outline: as §1
MKN-28 = assay: Antiproliferative activity against human MKN28 cells after 72 hrs by sulforhodamine B assay; assay type: functional, cell-based; conditions: MKN-28, 72 h; outline: as §1
MDA-MB-231 = assay: Antiproliferative activity against human MDA-MB-231 cells after 72 hrs by sulforhodamine B assay; assay type: functional, cell-based; conditions: MDA-MB-231, 72 h; outline: as §1
MDA-MB-435 = assay: Antiproliferative activity against human MDA-MB-435 cells after 72 hrs by sulforhodamine B assay; assay type: functional, cell-based; conditions: MDA-MB-435, 72 h; outline: as §1
NCI-H23 = assay: Antiproliferative activity against human NCI-H23 cells after 72 hrs by sulforhodamine B assay; assay type: functional, cell-based; conditions: NCI-H23, 72 h; outline: as §1
A549 = assay: Antiproliferative activity against human A549 cells after 72 hrs by sulforhodamine B assay; assay type: functional, cell-based; conditions: A549, 72 h; outline: as §1
Bel-7402 = assay: Antiproliferative activity against human Bel7402 cells after 72 hrs by sulforhodamine B assay; assay type: functional, cell-based; conditions: Bel-7402, 72 h; outline: as §1
SMMC-7721 = assay: Antiproliferative activity against human SMMC7721 cells after 72 hrs by sulforhodamine B assay; assay type: functional, cell-based; conditions: SMMC-7721, 72 h; outline: as §1
K562 = assay: Antiproliferative activity against human K562 cells after 72 hrs by sulforhodamine B assay; assay type: functional, cell-based; conditions: K562, 72 h; outline: as §1
A-375 = assay: Antiproliferative activity against human A375 cells after 72 hrs by sulforhodamine B assay; assay type: functional, cell-based; conditions: A-375, 72 h; outline: as §1
KB = assay: Antiproliferative activity against human KB cells after 72 hrs by sulforhodamine B assay; assay type: functional, cell-based; outline: as §1
[3] = Antiproliferative activity against human K562/A02 cells after 72 hrs by sulforhodamine B assay; assay type: functional, cell-based; conditions: K562/A02, 72 h, in the assay text read “MTT assay” for “sulforhodamine B assay”; outline: as §1
CCRF S-180 [4] = assay: Antitumor activity against mouse S180 cells transplanted in Kunming mouse assessed as inhibition of tumor growth at 50 mg/kg/day, ip for 7 days; assay type: functional; conditions: CCRF S-180, ip, 168 h, route intraperitoneal
Outline: (§3)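 Female Kunming mice, 7 weeks old, 18-22 g, inoculated sc in the right armpit with S-180 sarcoma. Dosing began the next day, ip daily for 7 days; normal saline given iv as control. Tumours excised and weighed after treatment. Inhibitory rate (%) = (mean control tumour weight − mean treated tumour weight)/mean control tumour weight × 100.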

CCRF S-180 [5] = assay: Antitumor activity against mouse S180 cells transplanted in Kunming mouse assessed as inhibition of tumor growth at 25 mg/kg/day, ip for 7 days; assay type: functional; conditions: CCRF S-180, ip, 168 h, route intraperitoneal; outline: as §3
CCRF S-180 [6] = assay: Antitumor activity against mouse S180 cells transplanted in Kunming mouse assessed as inhibition of tumor growth at 12.5 mg/kg/day, ip for 7 days; assay type: functional; conditions: CCRF S-180, ip, 168 h, route intraperitoneal; outline: as §3
Mus musculus [7] = assay: Toxicity in Kunming mouse bearing mouse S180 cells assessed as change in body weight at 25 mg/kg/day, ip for 7 days (reference value: 17.9 g); assay type: organism-based, CCRF S-180; set-up: route intraperitoneal; conditions: in vivo, 168 h
Outline: (§4)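 Female Kunming mice, 7 weeks old and 18-22 g, were inoculated sc in the right armpit with S-180 sarcoma. From the next day they received ip injections at the stated daily dose for 7 days, alongside a normal-saline control group. Body weight was recorded at the start and at the end of treatment.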

Mus musculus [8] = assay: Toxicity in Kunming mouse bearing mouse S180 cells assessed as change in body weight at 12.5 mg/kg/day, ip for 7 days (reference value: 17.9 g); assay type: organism-based, CCRF S-180; set-up: route intraperitoneal; conditions: in vivo, 168 h; outline: as §4
HT-29 [9] = assay: Cell cycle arrest in nocodazole pretreated human HT-29 cells assessed as accumulation at M phase at 1 uM after 24 hrs; assay type: functional, cell-based
Outline: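 HT-29 cells stained with propidium iodide; cell-cycle distribution determined by flow cytometry.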

HT-29 [10] = assay: Cytotoxicity against human HT-29 cells after 72 hrs in presence of FeSO4; assay type: functional, cell-based
[11] = target: T1, DNA topoisomerase 2-alpha (Homo sapiens, UniProt P11388); assay: Inhibition of human topoisomerase 2alpha-mediated relaxation of pBR322
[12] = target: T1, DNA topoisomerase 2-alpha; assay: Inhibition of human topoisomerase 2alpha-mediated decatenation of kDNA
HL60/MX2 = assay: Cytotoxicity against human HL60/MX2 cells; assay type: functional, cell-based
[13] = target: T1, DNA topoisomerase 2-alpha; assay: Inhibition of topoisomerase-2 alpha in human HL60/MX2 cells assessed as antagonization of etoposide-mediated enzyme-DNA cleavage complex at 100 uM; assay type: cell-based
[14] = target: T1, DNA topoisomerase 2-alpha; assay: Inhibition of topoisomerase 2-mediated displacement of ethidium bromide from DNA assessed as decrease in fluorescence
[15] = target: T1, DNA topoisomerase 2-alpha; assay: Inhibition of human topoisomerase 2alpha binding to pBR322 DNA binding by electrophoretic mobility shift assay
Outline: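 Electrophoretic mobility shift assay. 0.2 μg supercoiled pBR322 with 200 nM human Topo IIα, ± compound, 10 min at 37 °C. Separated 90 min on 1% agarose containing 0.5 μg/mL ethidium bromide in TAE.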

[16] = target: T1, DNA topoisomerase 2-alpha; assay: Inhibition of human topoisomerase 2alpha ATPase domain assessed as ATP hydrolysis
Outline: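 NADH-coupled ATPase assay at 37 °C in 100 μL. Contains 2 μg Topo IIα ATPase domain (or 18 nM Topo IIα), 0.2 μg pBR322, 1 mM ATP, 2 mM PEP, 0.16 mM NADH, 5 U pyruvate kinase and 8 U lactate dehydrogenase.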

[17] = target: T1, DNA topoisomerase 2-alpha; assay: Inhibition of topoisomerase-2 alpha in human HT-29 cells assessed as reversal of etoposide-mediated DNA double strand break measured as phosphorylated histone2A level at 30 uM by immunostaining; assay type: cell-based
[18] = target: T1, DNA topoisomerase 2-alpha; assay: Binding affinity to human topoisomerase 2 alpha ATPase domain
Outline: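 Surface plasmon resonance. Human Topo IIα ATPase domain immobilised on CM5 chips after activation of surface carboxyl groups. Serial compound dilutions flowed over the chip and sensorgrams recorded. KD obtained by steady-state affinity fitting.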

HT-29 [19] = assay: Inhibition of DNA synthesis in human HT-29 cells measured at 0.25 to 1 uM by BrdU incorporation assay; assay type: functional, cell-based; outline: as §2
[20] = target: T1, DNA topoisomerase 2-alpha; assay: Inhibition of topoisomerase 2alpha assessed as antagonization of etoposide-mediated prestrand passage DNA cleavage in absence of ATP

T1 sequence (P11388 whole entry): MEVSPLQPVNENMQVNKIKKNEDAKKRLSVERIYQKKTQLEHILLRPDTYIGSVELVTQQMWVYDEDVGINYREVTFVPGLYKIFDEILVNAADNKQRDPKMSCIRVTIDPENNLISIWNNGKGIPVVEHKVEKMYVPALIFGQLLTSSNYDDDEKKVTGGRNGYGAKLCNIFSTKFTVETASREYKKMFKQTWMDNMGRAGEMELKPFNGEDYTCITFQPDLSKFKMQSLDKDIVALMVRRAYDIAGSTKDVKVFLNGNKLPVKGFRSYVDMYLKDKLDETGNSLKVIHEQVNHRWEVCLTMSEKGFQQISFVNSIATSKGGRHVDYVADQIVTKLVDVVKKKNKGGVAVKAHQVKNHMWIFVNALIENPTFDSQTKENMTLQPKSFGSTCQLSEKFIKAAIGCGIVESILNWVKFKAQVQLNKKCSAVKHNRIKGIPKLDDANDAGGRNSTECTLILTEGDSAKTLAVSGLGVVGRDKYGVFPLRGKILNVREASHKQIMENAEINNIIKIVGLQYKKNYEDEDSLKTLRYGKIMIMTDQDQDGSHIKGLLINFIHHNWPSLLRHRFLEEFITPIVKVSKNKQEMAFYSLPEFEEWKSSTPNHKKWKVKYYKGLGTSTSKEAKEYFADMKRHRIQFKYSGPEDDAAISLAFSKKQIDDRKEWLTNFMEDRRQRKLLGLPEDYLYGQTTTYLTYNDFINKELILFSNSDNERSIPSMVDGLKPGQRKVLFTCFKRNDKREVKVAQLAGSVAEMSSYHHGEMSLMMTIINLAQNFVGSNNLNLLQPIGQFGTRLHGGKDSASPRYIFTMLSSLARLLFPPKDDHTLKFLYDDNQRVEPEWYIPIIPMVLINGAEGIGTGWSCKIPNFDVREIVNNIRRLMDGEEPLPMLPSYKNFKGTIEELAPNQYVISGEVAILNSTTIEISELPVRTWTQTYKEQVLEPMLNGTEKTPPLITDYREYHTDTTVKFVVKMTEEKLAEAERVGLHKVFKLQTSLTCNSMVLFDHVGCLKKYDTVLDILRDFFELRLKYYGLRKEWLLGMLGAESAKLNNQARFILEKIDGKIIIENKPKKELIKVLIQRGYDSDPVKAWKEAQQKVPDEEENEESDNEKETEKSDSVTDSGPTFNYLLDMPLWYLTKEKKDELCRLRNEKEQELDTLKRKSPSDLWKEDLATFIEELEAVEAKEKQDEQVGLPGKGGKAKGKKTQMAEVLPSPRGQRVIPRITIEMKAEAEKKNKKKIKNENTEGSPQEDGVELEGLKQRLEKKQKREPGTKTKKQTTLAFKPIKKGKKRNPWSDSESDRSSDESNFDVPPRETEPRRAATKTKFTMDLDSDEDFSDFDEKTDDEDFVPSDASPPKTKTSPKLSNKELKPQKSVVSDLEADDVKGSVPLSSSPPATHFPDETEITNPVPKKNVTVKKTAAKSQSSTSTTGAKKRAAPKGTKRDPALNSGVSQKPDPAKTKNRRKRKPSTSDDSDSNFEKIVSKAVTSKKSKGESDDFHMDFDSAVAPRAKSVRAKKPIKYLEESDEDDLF

CN(C)C(=S)N/N=C/c1ccc2ccccc2n1
IC50 [1]: 200 nM | IC50 (HL-60): 50 nM | IC50 (HeLa): 90 nM | inhibition (HT-29 [2]): Dose-dependent effect | IC50 (LoVo): 60 nM | IC50 (MKN-45): 830 nM | IC50 (MKN-28): 170 nM | IC50 (MDA-MB-231): 20 nM | IC50 (MDA-MB-435): 370 nM | IC50 (NCI-H23): 80 nM | IC50 (A549): 450 nM | IC50 (Bel-7402): 180 nM | IC50 (SMMC-7721): 240 nM | IC50 (K562): 60 nM | IC50 (A-375): 20 nM | IC50 (KB): 770 nM | IC50 [3]: 60 nM | inhibition in vivo at 50 mg/kg/day (CCRF S-180 [4]): 76.7% | inhibition in vivo at 25 mg/kg/day (CCRF S-180 [5]): 35.8% | inhibition in vivo at 12.5 mg/kg/day (CCRF S-180 [6]): 17.6% | Activity (Mus musculus [7]): 23.9 g | Activity (Mus musculus [8]): 29 g | Activity (HT-29 [9]): Active | inhibition (HT-29 [10]): Active | inhibition [11]: Dose-dependent effect | inhibition [12]: Dose-dependent effect | Activity (HL60/MX2): Active | inhibition [13]: Active | inhibition [14]: inactive | inhibition [15]: inactive | inhibition [16]: Dose-dependent effect | inhibition [17]: Active | Kd [18]: 18300 nM | inhibition (HT-29 [19]): Dose-dependent effect | inhibition [20]: inactive
